{
  "source": "ChEMBL document CHEMBL1157378",
  "about": "“Role for cell density in antifungal drug resistance in Candida albicans biofilms” (2007)",
  "key": {"Candida albicans [1]": {"tested_on": "Candida albicans", "assay": "Antimicrobial activity against Cdr1, Cdr2 and Mdr1 deficient Candida albicans DSY1050 dissociated biofilms at cell density of 10^8 cells/ml after 48 hrs by XTT assay", "type": "functional", "conditions": "DSY1050, 48 h", "outline": "(§1)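 Polystyrene-well biofilms (48 h, 37°C) washed, then broken up in 100 µl RPMI by scraping and aspiration. Cells used undiluted (about 2 x 10^8 cells/ml equivalent) or adjusted by A600 against a hemacytometer-calibrated yeast standard curve. Drug exposure at 37°C for 48 h (caspofungin 24 h), then XTT/menadione read at 490 nm.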"}, "Candida albicans [2]": {"tested_on": "Candida albicans", "assay": "Antimicrobial activity against Candida albicans SC5314 dissociated biofilms grown on silicone-elastomer coated latex surface at cell density of 10^3 cells/ml at 0.25 to 8 ug/ml by XTT assay", "type": "functional, organism-based", "outline": "(§2)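 1-cm discs of denture acrylic, PVC catheter or silicone elastomer-coated latex catheter, ethylene-oxide sterilised. Seeded with 1 ml of 1 x 10^6 cells/ml, adhesion 90 min at 37°C, washed, grown 48 h at 37°C in RPMI. Biofilm scraped off, set to 1 x 10^3 or 1 x 10^8 cells/ml, exposed to fluconazole, read by XTT at 490 nm.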"}, "Candida albicans [3]": {"tested_on": "Candida albicans", "assay": "Antimicrobial activity against Candida albicans GDH2346 intact biofilms after 48 hrs by XTT assay", "type": "functional", "conditions": "GDH2346, 48 h", "outline": "(§3)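 Biofilm seeded at 1 x 10^6 cells/ml in RPMI in polystyrene microtiter wells and grown 48 h at 37°C in a moist chamber. Washed once and drug added to the same well (twofold dilutions, 1,024 to 0.0313 µg/ml) for 48 h at 37°C (caspofungin 24 h). Read-out: XTT/menadione reduction at 490 nm.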"}, "Candida albicans [4]": {"tested_on": "Candida albicans", "assay": "Antimicrobial activity against Candida albicans SC5314 dissociated biofilms grown on polyvinylchloride catheter surface at cell density of 10^8 cells/ml at 0.25 to 8 ug/ml by XTT assay", "type": "functional, organism-based", "outline": "as §2"}, "Candida albicans [5]": {"tested_on": "Candida albicans", "assay": "Antimicrobial activity against Candida albicans FH1 at planktonic cell density of 10^3 cells/ml after 48 hrs by XTT assay", "type": "functional", "conditions": "FH1, 48 h", "outline": "(§4)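 YNB-grown yeast (50 mM glucose, room temperature, shaken, to ~2 x 10^8 cells/ml) washed into MOPS-buffered RPMI 1640 with L-glutamine and set to the stated density. Exposed to twofold serial drug dilutions (1,024 to 0.0313 µg/ml) at 37°C, 48 h (caspofungin 24 h), with drug-free controls. Read-out: XTT (0.5 g/liter) plus 1 µM menadione, formazan at 490 nm.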"}, "Candida albicans [6]": {"tested_on": "Candida albicans", "assay": "Antimicrobial activity against Candida albicans SC5314 intact biofilms after 48 hrs by XTT assay", "type": "functional", "conditions": "SC5314, 48 h", "outline": "as §3"}, "Candida albicans [7]": {"tested_on": "Candida albicans", "assay": "Antimicrobial activity against Candida albicans intact biofilms", "type": "functional", "outline": "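Biofilm formed in polystyrene wells from 1 x 10^6 cells/ml, 48 h at 37°C in MOPS-buffered RPMI 1640, washed once. Intact biofilm exposed in the same well to twofold serial drug dilutions (1,024 to 0.0313 µg/ml) at 37°C for 48 h (caspofungin 24 h), with drug-free controls. Metabolic activity measured by XTT plus 1 µM menadione, absorbance at 490 nm.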"}, "Candida albicans [8]": {"tested_on": "Candida albicans", "assay": "Antimicrobial activity against Cdr1, Cdr2 and Mdr1 deficient Candida albicans DSY1050 intact biofilms after 48 hrs by XTT assay", "type": "functional", "conditions": "DSY1050, 48 h", "outline": "as §3"}, "Candida albicans [9]": {"tested_on": "Candida albicans", "assay": "Antimicrobial activity against Candida albicans SC5314 at planktonic cell density of 10^8 cells/ml after 48 hrs by XTT assay", "type": "functional", "conditions": "SC5314, 48 h", "outline": "as §4"}, "Candida albicans [10]": {"tested_on": "Candida albicans", "assay": "Antimicrobial activity against Candida albicans SC5314 dissociated biofilms grown on polymethylmethacrylate surface at cell density of 10^3 cells/ml at 0.25 to 8 ug/ml by XTT assay", "type": "functional, organism-based", "outline": "as §2"}, "Candida albicans [11]": {"tested_on": "Candida albicans", "assay": "Antimicrobial activity against fluconazole-resistant Candida albicans FH5 dissociated biofilms at cell density of 10^3 cells/ml after 48 hrs by XTT assay", "type": "functional", "conditions": "FH5, 48 h", "outline": "as §1"}, "Candida albicans [12]": {"tested_on": "Candida albicans", "assay": "Antimicrobial activity against Candida albicans SC5314 dissociated biofilms at cell density of 10^8 cells/ml after 48 hrs by XTT assay", "type": "functional", "conditions": "SC5314, 48 h", "outline": "as §1"}, "Candida albicans [13]": {"tested_on": "Candida albicans", "assay": "Antimicrobial activity against Candida albicans planktonic forms", "type": "functional", "outline": "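Yeast grown in YNB/50 mM glucose at room temperature to about 2 x 10^8 cells/ml, washed, and resuspended in MOPS-buffered RPMI 1640. Tested at 2 x 10^3 cells/ml (standard) or at densities from 1 x 10^3 to 1 x 10^8 cells/ml. Incubated with twofold drug dilutions at 37°C for 48 h (caspofungin 24 h). XTT-menadione read-out at 490 nm.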"}},
  "note": "Calls of active or inactive are those of the source. The rule behind the calls is not given here.",
  "data": [
    {"smiles": "OC(Cn1cncn1)(Cn1cncn1)c1ccc(F)cc1F", "note": "[FLUCONAZOLE]", "values": [
      {"measurement": "MIC80", "setting": "Candida albicans [1]", "value": "> 64", "unit": "µg/mL"},
      {"measurement": "Activity", "setting": "Candida albicans [2]", "value": "Active"},
      {"measurement": "MIC80", "setting": "Candida albicans [3]", "value": "> 512", "unit": "µg/mL"},
      {"measurement": "Activity", "setting": "Candida albicans [4]", "value": "inactive"},
      {"measurement": "MIC80", "setting": "Candida albicans [5]", "value": 4, "unit": "µg/mL"},
      {"measurement": "MIC80", "setting": "Candida albicans [6]", "value": "> 512", "unit": "µg/mL"},
      {"measurement": "MIC", "setting": "Candida albicans [7]", "value": "> 1020", "unit": "µg/mL"},
      {"measurement": "MIC80", "setting": "Candida albicans [8]", "value": "> 64", "unit": "µg/mL"},
      {"measurement": "MIC80", "setting": "Candida albicans [9]", "value": "> 256", "unit": "µg/mL"},
      {"measurement": "Activity", "setting": "Candida albicans [10]", "value": "Active"},
      {"measurement": "MIC80", "setting": "Candida albicans [11]", "value": 64, "unit": "µg/mL"},
      {"measurement": "MIC80", "setting": "Candida albicans [12]", "value": "> 256", "unit": "µg/mL"},
      {"measurement": "MIC", "setting": "Candida albicans [13]", "value": 2, "unit": "µg/mL"}
    ]}
  ]
}
